Columns and labels:
[1] = target: Histone deacetylase; test: Inhibition of HDAC in human HeLa cell nuclear extracts by fluorimetric assay; type: protein assay
[2] = tested on: HCT-116; test: cells; type: functional; settings: Homo sapiens, HCT-116, 72 h
[3] = tested on: HeLa; test: cells; type: functional; settings: Homo sapiens, 72 h
[4] = tested on: U-937; test: cells; type: functional; settings: Homo sapiens, U-937, 72 h
[5] = tested on: HuT78; test: cells; type: functional; settings: Homo sapiens, HuT78, 72 h
[6] = Metabolic stability in human liver microsomes at 10 uM after 30 mins; type: ADME, Microsome; settings: read-out: Stability
In short: (§1)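 Compound at 10 µM incubated with human or mouse liver microsomes. Read-out is the percentage of parent remaining after 30 min.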

[7] = Metabolic stability in mouse liver microsomes at 10 uM after 30 mins; type: ADME, Microsome; settings: read-out: Stability; in short: as §1
[8] = Apparent permeability of the compound by PAMPA assay; type: ADME
[9] = target: T1, Cytochrome P450 1A2 (Homo sapiens, UniProt P05177); test: Inhibition of CYP1A2 at 50 uM; type: ADME
T1 sequence (P05177 whole entry): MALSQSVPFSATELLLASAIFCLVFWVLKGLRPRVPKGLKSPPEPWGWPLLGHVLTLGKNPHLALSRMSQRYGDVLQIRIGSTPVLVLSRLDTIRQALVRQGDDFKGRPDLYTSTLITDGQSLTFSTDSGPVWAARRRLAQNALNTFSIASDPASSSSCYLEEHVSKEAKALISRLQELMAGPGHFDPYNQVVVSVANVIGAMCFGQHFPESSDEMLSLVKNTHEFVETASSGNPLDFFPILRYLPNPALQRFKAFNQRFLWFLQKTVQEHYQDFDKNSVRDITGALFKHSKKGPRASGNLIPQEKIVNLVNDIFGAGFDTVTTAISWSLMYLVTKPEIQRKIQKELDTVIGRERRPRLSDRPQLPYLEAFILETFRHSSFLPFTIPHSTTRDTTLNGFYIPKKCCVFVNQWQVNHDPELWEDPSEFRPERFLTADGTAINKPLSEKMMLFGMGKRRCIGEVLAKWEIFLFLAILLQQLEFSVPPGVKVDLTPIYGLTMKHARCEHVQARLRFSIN

[10] = target: T2, Cytochrome P450 2A6 (Homo sapiens, UniProt P11509); test: Inhibition of CYP2A6 at 50 uM; type: ADME
T2 sequence (P11509 whole entry): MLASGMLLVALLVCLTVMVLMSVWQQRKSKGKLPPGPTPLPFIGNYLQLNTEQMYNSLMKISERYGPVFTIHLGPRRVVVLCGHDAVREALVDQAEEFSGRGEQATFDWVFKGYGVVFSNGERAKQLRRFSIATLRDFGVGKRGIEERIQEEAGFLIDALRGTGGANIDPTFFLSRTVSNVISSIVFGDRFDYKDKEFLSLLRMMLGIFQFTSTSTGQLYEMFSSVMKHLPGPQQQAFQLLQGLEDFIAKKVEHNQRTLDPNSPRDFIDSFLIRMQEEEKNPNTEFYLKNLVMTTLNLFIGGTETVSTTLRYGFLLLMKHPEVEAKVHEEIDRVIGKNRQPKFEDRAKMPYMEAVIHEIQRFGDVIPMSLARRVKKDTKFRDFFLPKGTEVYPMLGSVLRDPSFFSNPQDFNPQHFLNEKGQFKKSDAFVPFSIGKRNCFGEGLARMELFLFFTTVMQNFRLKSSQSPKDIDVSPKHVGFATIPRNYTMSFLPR

[11] = target: T3, Cytochrome P450 2C8 (Homo sapiens, UniProt P10632); test: Inhibition of CYP2C8 at 50 uM; type: ADME
T3 sequence (P10632 whole entry): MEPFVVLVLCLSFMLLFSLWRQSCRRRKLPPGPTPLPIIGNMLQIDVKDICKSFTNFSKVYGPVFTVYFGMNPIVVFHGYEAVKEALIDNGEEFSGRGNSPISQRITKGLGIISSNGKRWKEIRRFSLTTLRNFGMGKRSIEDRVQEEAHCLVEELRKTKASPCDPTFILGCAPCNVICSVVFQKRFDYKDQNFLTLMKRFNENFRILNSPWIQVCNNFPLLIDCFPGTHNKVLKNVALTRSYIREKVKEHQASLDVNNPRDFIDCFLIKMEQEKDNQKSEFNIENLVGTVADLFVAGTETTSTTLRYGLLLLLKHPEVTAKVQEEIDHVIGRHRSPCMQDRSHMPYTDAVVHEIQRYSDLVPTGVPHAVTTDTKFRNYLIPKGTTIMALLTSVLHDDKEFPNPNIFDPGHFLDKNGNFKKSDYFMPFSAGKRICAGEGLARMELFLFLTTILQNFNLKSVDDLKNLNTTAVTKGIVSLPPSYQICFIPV

[12] = target: Cytochrome P450 2C19 (Homo sapiens, UniProt P33261); test: Inhibition of CYP2C19 at 50 uM; type: ADME
Chain of Cytochrome P450 2C19 (P33261 whole entry): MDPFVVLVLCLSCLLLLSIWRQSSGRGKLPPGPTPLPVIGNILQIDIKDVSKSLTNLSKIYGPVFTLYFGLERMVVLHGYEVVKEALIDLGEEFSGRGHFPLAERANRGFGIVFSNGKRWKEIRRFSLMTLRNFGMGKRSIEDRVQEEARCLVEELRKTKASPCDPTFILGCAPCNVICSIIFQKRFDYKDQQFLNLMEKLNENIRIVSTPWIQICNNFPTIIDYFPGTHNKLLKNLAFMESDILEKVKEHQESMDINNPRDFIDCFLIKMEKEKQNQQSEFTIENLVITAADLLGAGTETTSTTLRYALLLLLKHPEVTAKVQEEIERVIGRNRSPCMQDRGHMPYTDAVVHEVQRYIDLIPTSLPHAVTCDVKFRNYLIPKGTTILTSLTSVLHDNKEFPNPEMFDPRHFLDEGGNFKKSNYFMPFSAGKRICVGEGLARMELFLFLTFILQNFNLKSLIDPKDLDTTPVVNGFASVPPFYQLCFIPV

[13] = target: Cytochrome P450 3A4 (Homo sapiens, UniProt P08684); test: Inhibition of CYP3A4 at 50 uM; type: ADME
Chain of Cytochrome P450 3A4 (P08684 whole entry): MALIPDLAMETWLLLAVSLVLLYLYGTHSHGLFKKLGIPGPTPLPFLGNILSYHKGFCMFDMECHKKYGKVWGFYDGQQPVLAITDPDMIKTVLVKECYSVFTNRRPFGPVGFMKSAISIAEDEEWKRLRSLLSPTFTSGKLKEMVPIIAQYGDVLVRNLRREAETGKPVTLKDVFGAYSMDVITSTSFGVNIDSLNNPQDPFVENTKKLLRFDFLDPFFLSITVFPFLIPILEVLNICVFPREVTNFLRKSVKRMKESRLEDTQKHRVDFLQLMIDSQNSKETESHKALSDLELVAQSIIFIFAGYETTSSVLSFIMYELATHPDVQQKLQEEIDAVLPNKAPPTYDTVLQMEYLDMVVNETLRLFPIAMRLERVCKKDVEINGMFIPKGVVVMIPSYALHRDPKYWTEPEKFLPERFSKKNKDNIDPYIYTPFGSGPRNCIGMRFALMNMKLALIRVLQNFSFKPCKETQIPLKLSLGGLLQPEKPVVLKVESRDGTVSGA

[14] = target: Cytochrome P450 2D6 (Homo sapiens, UniProt P10635); test: Inhibition of CYP2D6 at 50 uM; type: ADME
Chain of Cytochrome P450 2D6 (P10635 whole entry): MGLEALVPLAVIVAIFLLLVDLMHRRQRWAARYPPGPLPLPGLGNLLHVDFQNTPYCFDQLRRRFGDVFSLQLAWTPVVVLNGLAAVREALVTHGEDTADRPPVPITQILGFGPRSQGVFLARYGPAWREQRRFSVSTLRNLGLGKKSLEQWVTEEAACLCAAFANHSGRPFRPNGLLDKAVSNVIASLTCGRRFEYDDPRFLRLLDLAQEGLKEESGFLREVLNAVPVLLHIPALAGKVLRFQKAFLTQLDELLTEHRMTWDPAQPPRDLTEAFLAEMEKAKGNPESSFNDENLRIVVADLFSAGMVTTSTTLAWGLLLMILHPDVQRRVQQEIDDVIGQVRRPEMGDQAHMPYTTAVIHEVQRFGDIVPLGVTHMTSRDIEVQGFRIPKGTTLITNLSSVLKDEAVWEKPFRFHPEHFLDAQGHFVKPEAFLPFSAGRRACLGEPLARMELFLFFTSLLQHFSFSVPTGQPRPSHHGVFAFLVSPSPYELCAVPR

[15] = target: Voltage-gated inwardly rectifying potassium channel KCNH2 (Homo sapiens, UniProt Q12809); test: Inhibition of human ERG channel
Chain of Voltage-gated inwardly rectifying potassium channel KCNH2 (Q12809 whole entry): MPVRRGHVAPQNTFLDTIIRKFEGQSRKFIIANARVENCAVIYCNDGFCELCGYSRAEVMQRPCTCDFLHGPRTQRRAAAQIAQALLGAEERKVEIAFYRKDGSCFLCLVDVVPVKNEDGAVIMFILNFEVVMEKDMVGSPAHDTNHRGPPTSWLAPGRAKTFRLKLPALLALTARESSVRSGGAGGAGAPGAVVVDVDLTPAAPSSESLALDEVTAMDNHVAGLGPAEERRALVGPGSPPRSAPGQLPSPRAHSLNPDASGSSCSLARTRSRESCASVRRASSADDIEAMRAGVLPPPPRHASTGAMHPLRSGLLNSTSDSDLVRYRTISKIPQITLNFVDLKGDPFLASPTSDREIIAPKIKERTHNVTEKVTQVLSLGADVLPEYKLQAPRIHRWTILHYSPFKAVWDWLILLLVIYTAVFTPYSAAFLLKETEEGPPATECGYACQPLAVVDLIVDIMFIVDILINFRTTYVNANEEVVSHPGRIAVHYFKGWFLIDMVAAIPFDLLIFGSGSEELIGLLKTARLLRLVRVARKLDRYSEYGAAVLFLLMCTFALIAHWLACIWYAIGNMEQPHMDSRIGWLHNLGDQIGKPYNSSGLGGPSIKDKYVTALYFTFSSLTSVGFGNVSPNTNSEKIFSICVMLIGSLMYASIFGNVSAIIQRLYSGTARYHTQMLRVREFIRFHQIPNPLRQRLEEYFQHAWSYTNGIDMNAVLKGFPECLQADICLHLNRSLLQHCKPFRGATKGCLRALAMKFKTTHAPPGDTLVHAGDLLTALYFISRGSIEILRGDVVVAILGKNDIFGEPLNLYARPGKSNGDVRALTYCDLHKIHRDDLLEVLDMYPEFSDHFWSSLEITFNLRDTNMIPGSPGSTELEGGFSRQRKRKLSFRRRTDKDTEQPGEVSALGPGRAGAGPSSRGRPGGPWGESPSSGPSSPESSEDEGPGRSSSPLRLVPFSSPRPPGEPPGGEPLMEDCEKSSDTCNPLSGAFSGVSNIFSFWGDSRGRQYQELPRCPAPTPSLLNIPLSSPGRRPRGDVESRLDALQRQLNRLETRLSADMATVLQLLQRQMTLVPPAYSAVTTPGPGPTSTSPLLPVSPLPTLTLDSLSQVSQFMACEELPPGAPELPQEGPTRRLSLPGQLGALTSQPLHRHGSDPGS

[16] = Oral bioavailability in CD1 mouse at 3 mg/kg; type: ADME, organism-based; settings: in vivo
In short: (§2)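 Cassette PK study in CD1 mice, dosed 3 mg/kg po and 1 mg/kg iv. Cmax was measured in plasma and spleen, and oral bioavailability F was derived.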

[17] = Cmax in CD1 mouse spleen at 3 mg/kg, po or 1 mg/kg, iv; type: ADME, organism-based; in short: as §2
[18] = Cmax in CD1 mouse plasma at 3 mg/kg, po or 1 mg/kg, iv; type: ADME, organism-based; in short: as §2
[19] = tested on: HCT-116; test: Antitumor activity against human HCT116 cells xenografted in CrTac:NCr-Fox1 (nu) athymic mouse assessed as tumor weight at 50 mg/kg, po qd for 16 days relative to untreated control; type: functional
In short: (§3)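 Female athymic mice (n = 14) bearing established bilateral HCT116 colon carcinoma xenografts; oral dosing once daily for 16 days at 50 mg/kg. Read-outs are final tumour weight and mean tumour volume, each relative to control. Body weight was monitored.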

[20] = tested on: HCT-116; test: Antitumor activity against human HCT116 cells xenografted in CrTac:NCr-Fox1 (nu) athymic mouse assessed as tumor volume at 50 mg/kg, po qd for 16 days relative to untreated control; type: functional; in short: as §3
[21] = Drug level in tumor of human HCT116 cells xenografted in CrTac:NCr-Fox1 (nu) athymic mouse at 50 mg/kg, po qd for 16 days measured after 4 hrs; type: ADME, organism-based, Neoplasm, HCT-116; parameters: dose 50 mg/kg, route oral; settings: in vivo
In short: (§4)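 Tissue levels measured in female athymic mice bearing bilateral HCT116 xenografts after oral 50 mg/kg once daily for 16 days. Sampled at 0.5, 1 and 4 h post dose. Plasma is reported in nM; tumour and spleen in nmol/kg. The 1 h values are the mean of three samples; 0.5 and 4 h values are means of two.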

[22] = Drug level in tumor of human HCT116 cells xenografted in CrTac:NCr-Fox1 (nu) athymic mouse at 50 mg/kg, po qd for 16 days measured after 1 hr; type: ADME, organism-based, Neoplasm, HCT-116; parameters: dose 50 mg/kg, route oral; settings: in vivo; in short: as §4
[23] = Drug level in tumor of human HCT116 cells xenografted in CrTac:NCr-Fox1 (nu) athymic mouse at 50 mg/kg, po qd for 16 days measured after 0.5 hrs; type: ADME, organism-based, Neoplasm, HCT-116; parameters: dose 50 mg/kg, route oral; settings: in vivo; in short: as §4
[24] = tested on: Spleen; test: Drug level in spleen of human HCT116 cells xenografted in CrTac:NCr-Fox1 (nu) athymic mouse at 50 mg/kg, po qd for 16 days measured after 0.5 hrs; type: ADME, organism-based, HCT-116; parameters: dose 50 mg/kg, route oral; settings: in vivo; in short: as §4
[25] = tested on: Spleen; test: Drug level in spleen of human HCT116 cells xenografted in CrTac:NCr-Fox1 (nu) athymic mouse at 50 mg/kg, po qd for 16 days measured after 1 hr; type: ADME, organism-based, HCT-116; parameters: dose 50 mg/kg, route oral; settings: in vivo; in short: as §4
[26] = tested on: Spleen; test: Drug level in spleen of human HCT116 cells xenografted in CrTac:NCr-Fox1 (nu) athymic mouse at 50 mg/kg, po qd for 16 days measured after 4 hrs; type: ADME, organism-based, HCT-116; parameters: dose 50 mg/kg, route oral; settings: in vivo; in short: as §4
[27] = Drug level in plasma of human HCT116 cells xenografted in CrTac:NCr-Fox1 (nu) athymic mouse at 50 mg/kg, po qd for 16 days measured after 1 hr; type: ADME, organism-based, HCT-116; parameters: dose 50 mg/kg, route oral; settings: read-out: Drug uptake; in short: as §4
[28] = Drug level in plasma of human HCT116 cells xenografted in CrTac:NCr-Fox1 (nu) athymic mouse at 50 mg/kg, po qd for 16 days measured after 4 hrs; type: ADME, organism-based, HCT-116; parameters: dose 50 mg/kg, route oral; settings: read-out: Drug uptake; in short: as §4
[29] = Permeability from basolateral to apical side in human Caco-2 cells; type: ADME, cell-based; settings: read-out: permeability
[30] = tested on: Mus musculus; test: Inhibition of HDAC in tumor tissue of human HCT116 cells xenografted CrTac:NCr-Fox1 (nu) athymic mouse assessed as increase in histone H3 acetylation at 50 mg/kg, po qd for 16 days measured 1 hr post dose by Western blot relative to untreated control; type: functional, HCT-116
In short: (§5)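 Female athymic nude mice bearing established bilateral HCT116 colon carcinoma xenografts (n = 14), dosed orally once daily for 16 days at 50 mg/kg. Tumour tissue taken after the final dose; histone H3 acetylation by Western blot with anti-acetylated H3 antibody. Band intensity by densitometry, normalised to GAPDH, and expressed as % of DMSO controls. One animal per value, n = 1–3.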

[31] = tested on: Mus musculus; test: Inhibition of HDAC in human HCT116 cells xenografted CrTac:NCr-Fox1 (nu) athymic mouse assessed as increase in histone H3 acetylation at 50 mg/kg, po qd for 16 days measured 4 hrs post dose by Western blot relative to untreated control; type: functional, HCT-116; in short: as §5

O=C(NO)c1cnc(N2C[C@H]3CN(Cc4ccc5ccccc5c4)C[C@H]3C2)nc1
IC50 [1]: 13 nM | GI50 [2]: 120 nM | GI50 [3]: 260 nM | GI50 [4]: 72 nM | GI50 [5]: 79 nM | remaining at 0.5 h, 10 µM [6]: 72% | remaining at 0.5 h, 10 µM [7]: 45% | Papp [8]: 0.5 ×10⁻⁶ cm/s | inhibition (INH) [9]: Not Active | inhibition (INH) [10]: Not Active | inhibition (INH) [11]: Not Active | inhibition (INH) [12]: Not Active | inhibition (INH) [13]: Not Active | IC50 [14]: 10000 nM | IC50 [15]: 4100 nM | bioavailability [16]: 15% | Cmax [17]: 218 ng/mL | Cmax [18]: 31 ng/mL | T/C [19]: 80% | Activity [20]: 28% | Drug uptake [21]: 154 nmol/kg | Drug uptake [22]: 215 nmol/kg | Drug uptake [23]: 80 nmol/kg | Drug uptake [24]: 620 nmol/kg | Drug uptake [25]: 1260 nmol/kg | Drug uptake [26]: 500 nmol/kg | concentration at 1 h [27]: 14 nM | concentration at 4 h [28]: 25 nM | Papp B→A [29]: 9.4 ×10⁻⁶ cm/s | fold change (FC) [30]: 2 | fold change (FC) [31]: 2

O=C(NO)c1cnc(N2C[C@H]3CN(Cc4ccc(Cl)cc4)C[C@H]3C2)nc1
IC50 [1]: 42 nM | GI50 [2]: 490 nM | GI50 [3]: 690 nM | GI50 [4]: 230 nM | GI50 [5]: 190 nM

O=C(NO)c1cnc(N2C[C@@H]3CN(S(=O)(=O)c4ccc5ccccc5c4)C[C@@H]3C2)nc1
IC50 [1]: 64 nM | GI50 [2]: 740 nM | GI50 [3]: 1130 nM | GI50 [4]: 480 nM | GI50 [5]: 300 nM

O=C(NO)c1ccc(N2C[C@H]3CN(Cc4ccc5ccccc5c4)C[C@H]3C2)nc1
IC50 [1]: 45 nM | GI50 [2]: 700 nM | GI50 [3]: 1260 nM | GI50 [4]: 450 nM | GI50 [5]: 340 nM

COc1ccc(CN2C[C@@H]3CN(c4ncc(C(=O)NO)cn4)C[C@@H]3C2)cc1
IC50 [1]: 95 nM | GI50 [2]: 900 nM | GI50 [3]: 950 nM | GI50 [4]: 550 nM | GI50 [5]: 290 nM
